Assay results as given in ChEMBL document CHEMBL1255409, “In vitro activity of ceftaroline against 623 diverse strains of anaerobic bacteria” (2010).

Assays:
Type in all cases: functional
[1] = tested on: Bacteroides fragilis; assay: Antimicrobial activity against Bacteroides fragilis under anaerobic conditions after 44 hrs by CLSI-M11-47 protocol based agar dilution method
How it was run: (§1)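 Reference agar dilution per CLSI M11-A7 with plates made on test day. Clinical isolates were stored at −70°C in 20% skim milk, subcultured twice, and 48-h cell paste was suspended in brucella broth to 0.5 McFarland. About 10^5 CFU/spot was applied with a Steers replicator. Plates were incubated 44 h at 37°C anaerobically. MIC was the lowest concentration giving complete inhibition or marked growth reduction versus the drug-free control.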

[2] = tested on: Parabacteroides distasonis; assay: Antimicrobial activity against Bacteroides distasonis under anaerobic conditions after 44 hrs by CLSI-M11-47 protocol based agar dilution method; how it was run: as §1
[3] = tested on: Prevotella intermedia; assay: Antimicrobial activity against Prevotella intermedia under anaerobic conditions after 44 hrs by CLSI-M11-47 protocol based agar dilution method
How it was run: (§2)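 Clinical isolates were stored at −70°C in 20% skim milk and identified phenotypically or by partial 16S rRNA sequencing. Each strain was subcultured twice from frozen stock. Cell paste from 48-h cultures was suspended in brucella broth to a 0.5 McFarland standard. About 10^5 CFU per spot were applied by Steers replicator to agar dilution plates prepared on the day of testing. Plates were incubated 44 h at 37°C in an anaerobic chamber. MIC was taken as the lowest concentration giving complete inhibition or marked reduction of growth versus the drug-free control.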

[4] = tested on: Prevotella corporis; assay: Antimicrobial activity against Prevotella corporis under anaerobic conditions after 44 hrs by CLSI-M11-47 protocol based agar dilution method; how it was run: as §2
[5] = tested on: Prevotella denticola; assay: Antimicrobial activity against Prevotella denticola under anaerobic conditions after 44 hrs by CLSI-M11-47 protocol based agar dilution method; how it was run: as §2
[6] = tested on: Hoylesella loescheii; assay: Antimicrobial activity against Prevotella loescheii under anaerobic conditions after 44 hrs by CLSI-M11-47 protocol based agar dilution method; how it was run: as §2
[7] = tested on: Prevotella tannerae; assay: Antimicrobial activity against Prevotella tannerae under anaerobic conditions after 44 hrs by CLSI-M11-47 protocol based agar dilution method; conditions: Alloprevotella tannerae; how it was run: as §2
[8] = tested on: Fusobacterium nucleatum; assay: Antimicrobial activity against Fusobacterium nucleatum under anaerobic conditions after 44 hrs by CLSI-M11-47 protocol based agar dilution method; how it was run: as §2
[9] = tested on: Fusobacterium necrophorum; assay: Antimicrobial activity against Fusobacterium necrophorum under anaerobic conditions after 44 hrs by CLSI-M11-47 protocol based agar dilution method; how it was run: as §1
[10] = tested on: Finegoldia magna; assay: Antimicrobial activity against Finegoldia magna under anaerobic conditions after 44 hrs by CLSI-M11-47 protocol based agar dilution method; how it was run: as §1
[11] = tested on: Parvimonas micra; assay: Antimicrobial activity against Parvimonas micra under anaerobic conditions after 44 hrs by CLSI-M11-47 protocol based agar dilution method; how it was run: as §2
[12] = tested on: Anaerococcus vaginalis; assay: Antimicrobial activity against Anaerococcus vaginalis under anaerobic conditions after 44 hrs by CLSI-M11-47 protocol based agar dilution method; how it was run: as §1
[13] = tested on: Anaerococcus; assay: Antimicrobial activity against Anaerococcus sp. under anaerobic conditions after 44 hrs by CLSI-M11-47 protocol based agar dilution method; how it was run: as §1
[14] = tested on: Gemella morbillorum; assay: Antimicrobial activity against Gemella morbillorum under anaerobic conditions after 44 hrs by CLSI-M11-47 protocol based agar dilution method; how it was run: as §2
[15] = tested on: Gemella sanguinis; assay: Antimicrobial activity against Gemella sanguinis under anaerobic conditions after 44 hrs by CLSI-M11-47 protocol based agar dilution method; how it was run: as §2
[16] = tested on: Schaalia meyeri; assay: Antimicrobial activity against Actinomyces meyeri under anaerobic conditions after 44 hrs by CLSI-M11-47 protocol based agar dilution method; how it was run: as §1
[17] = tested on: Schaalia odontolytica; assay: Antimicrobial activity against Actinomyces odontolyticus under anaerobic conditions after 44 hrs by CLSI-M11-47 protocol based agar dilution method; how it was run: as §1
[18] = tested on: Actinomyces turicensis; assay: Antimicrobial activity against Actinomyces turicensis under anaerobic conditions after 44 hrs by CLSI-M11-47 protocol based agar dilution method; conditions: Schaalia turicensis; how it was run: as §1
[19] = tested on: Atopobium parvulum; assay: Antimicrobial activity against Atopobium parvulum under anaerobic conditions after 44 hrs by CLSI-M11-47 protocol based agar dilution method; conditions: Lancefieldella parvula; how it was run: as §1
[20] = tested on: Eubacterium saburreum; assay: Antimicrobial activity against Eubacterium saburreum under anaerobic conditions after 44 hrs by CLSI-M11-47 protocol based agar dilution method; conditions: Lachnoanaerobaculum saburreum; how it was run: as §1
[21] = tested on: Mogibacterium timidum; assay: Antimicrobial activity against Mogibacterium timidum under anaerobic conditions after 44 hrs by CLSI-M11-47 protocol based agar dilution method; how it was run: as §2
[22] = tested on: Slackia exigua; assay: Antimicrobial activity against Slackia exigua under anaerobic conditions after 44 hrs by CLSI-M11-47 protocol based agar dilution method; how it was run: as §2
[23] = tested on: Thomasclavelia ramosa; assay: Antimicrobial activity against Clostridium ramosum under anaerobic conditions after 44 hrs by CLSI-M11-47 protocol based agar dilution method; how it was run: as §1
[24] = tested on: [Clostridium] innocuum; assay: Antimicrobial activity against Clostridium […] under anaerobic conditions after 44 hrs by CLSI-M11-47 protocol based agar dilution method; how it was run: as §1
[25] = tested on: Clostridium aldenense; assay: Antimicrobial activity against Clostridium aldenense under anaerobic conditions after 44 hrs by CLSI-M11-47 protocol based agar dilution method; conditions: Enterocloster aldenensis; how it was run: as §1
[26] = tested on: Clostridium bolteae; assay: Antimicrobial activity against Clostridium bolteae under anaerobic conditions after 44 hrs by CLSI-M11-47 protocol based agar dilution method; conditions: Enterocloster bolteae; how it was run: as §1
[27] = tested on: Clostridium citroniae; assay: Antimicrobial activity against Clostridium citroniae under anaerobic conditions after 44 hrs by CLSI-M11-47 protocol based agar dilution method; conditions: Enterocloster citroniae; how it was run: as §1
[28] = tested on: Clostridium baratii; assay: Antimicrobial activity against Clostridium baratii under anaerobic conditions after 44 hrs by CLSI-M11-47 protocol based agar dilution method
[29] = tested on: Paraclostridium bifermentans; assay: Antimicrobial activity against Clostridium bifermentans under anaerobic conditions after 44 hrs by CLSI-M11-47 protocol based agar dilution method; how it was run: as §1
[30] = tested on: Clostridium cadaveris; assay: Antimicrobial activity against Clostridium cadaveris under anaerobic conditions after 44 hrs by CLSI-M11-47 protocol based agar dilution method; how it was run: as §1
[31] = tested on: Clostridium paraputrificum; assay: Antimicrobial activity against Clostridium paraputrificum under anaerobic conditions after 44 hrs by CLSI-M11-47 protocol based agar dilution method; how it was run: as §1
[32] = tested on: Clostridium symbiosum; assay: Antimicrobial activity against Clostridium symbiosum under anaerobic conditions after 44 hrs by CLSI-M11-47 protocol based agar dilution method; how it was run: as §1

CCO/N=C(\C(=O)N[C@@H]1C(=O)N2C(C(=O)[O-])=C(Sc3nc(-c4cc[n+](C)cc4)cs3)CS[C@H]12)c1nsc(NP(=O)(O)O)n1 [CEFTAROLINE FOSAMIL]
16 µg/mL: MIC50 [1] | MIC90 [3] | MIC90 [28] | MIC90 [29] | MIC90 [30] | MIC90 [31] | MIC90 [32]
0.125 µg/mL: MIC90 [8] | MIC50 [19] | MIC50 [20] | MIC50 [21] | MIC50 [22]
≤ 0.08 µg/mL: MIC50 [8]
0.015 µg/mL: MIC50 [16] | MIC50 [17] | MIC50 [18]
0.06 µg/mL: MIC90 [9] | MIC50 [11] | MIC50 [12] | MIC50 [13] | MIC50 [14] | MIC50 [15]
0.03 µg/mL: MIC50 [9]
0.5 µg/mL: MIC90 [10] | MIC50 [28] | MIC50 [29] | MIC50 [30] | MIC50 [31] | MIC50 [32]
32 µg/mL: MIC90 [4] | MIC90 [5] | MIC90 [6] | MIC90 [7]
1 µg/mL: MIC50 [3] | MIC90 [12] | MIC90 [13] | MIC90 [14] | MIC90 [15] | MIC50 [23] | MIC90 [23] | MIC50 [24] | MIC50 [25] | MIC50 [26] | MIC50 [27]
0.25 µg/mL: MIC50 [10] | MIC90 [11] | MIC90 [16] | MIC90 [17] | MIC90 [18] | MIC90 [19] | MIC90 [20] | MIC90 [21] | MIC90 [22]
2 µg/mL: MIC50 [4] | MIC50 [5] | MIC50 [6] | MIC50 [7] | MIC90 [24] | MIC90 [25] | MIC90 [26] | MIC90 [27]
64 µg/mL: MIC90 [1] | MIC50 [2]
> 64 µg/mL: MIC90 [2]
